The record followed here is ChEMBL document CHEMBL1145640 (Bioorg Med Chem Lett, 2008).

Each structure is given as a SMILES string. The source made the active and inactive calls. The calls are words filed in the database; no cut-off is given here. Bounds are passed on as bounds.

Data set [1] deals with Glutamate receptor ionotropic, NMDA 2B (Rattus norvegicus, UniProt Q00960). The data set can be described thus: Displacement of [3H]ifenprodil from rat brain membrane NR2B receptor. For orientation: Displacement assays read how much labelled ligand stays bound in the presence of the test substance.
Data set [2] has as its target T1, Glutamate NMDA receptor; GRIN1/GRIN2B (Homo sapiens, UniProt Q05586+Q13224). In words: Inhibition of NR1/NR2B receptor expressed in xenopus oocytes assessed as effect on L-glutamate and glycine-induced current response at 10 uM. The following applies: Oocyte. It is filed as cell-based.
In data set [3] the target is Glutamate receptor ionotropic, NMDA 2B (Rattus norvegicus) (UniProt Q00960). The data set can be described thus: Displacement of [3H]ifenprodil from rat brain membrane NR2B receptor relative to ifenprodil.
Data set [4] can be described thus: Stability in frogs Ringer buffer by HPLC. Format: physicochemical. The following applies: frog's Ringer buffer.
Data set [5] is described as follows: Stability in frogs Ringer buffer in presence of N-acetyl cysteine methyl ester by HPLC. Format: physicochemical. The following applies: frog's Ringer buffer with N-acetyl cysteine methyl ester. In outline: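 Half-life in frog's Ringer buffer, pH 7.4, followed by HPLC peak-area decrease over time in presence of excess N-acetyl cysteine methyl ester; NACME and compound levels varied per run (mM range); reactivity also expressed in relative terms.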

Data set [6] addresses T2, Glutamate NMDA receptor; GRIN1/GRIN2A (Homo sapiens, UniProt Q05586+Q12879). In words: Activity at NR1/NR2A receptor expressed in xenopus oocytes assessed as effect on L-glutamate and glycine-induced current response. It is filed as cell-based, Oocyte.
Data set [7] deals with T1, Glutamate NMDA receptor; GRIN1/GRIN2B. In words: Inhibition of NR1/NR2B receptor expressed in xenopus oocytes assessed as effect on L-glutamate and glycine-induced current response relative to ifenprodil. The following applies: Oocyte. It is filed as cell-based. A digest of the protocol: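 Two-electrode voltage clamp on Xenopus oocytes expressing wild-type NR1/NR2B. Currents evoked by saturating L-glutamate plus glycine, 100 µM each; compound applied during the NMDA response and change in current size measured.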

For data set [8] the target is unchanged. In words: Inhibition of NR1/NR2B receptor expressed in xenopus oocytes assessed as effect on L-glutamate and glycine-induced current response. It is filed as cell-based, Oocyte. A digest of the protocol: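 Two-electrode voltage clamp on Xenopus oocytes expressing wild-type NR1/NR2B receptors. NMDA currents were evoked with saturating L-glutamate plus glycine. The compound was applied during an ongoing NMDA response, and the change in current amplitude it induced was measured.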

Data set [9] addresses T2, Glutamate NMDA receptor; GRIN1/GRIN2A. The data set can be described thus: Activity at NR1/NR2A receptor expressed in xenopus oocytes assessed as Inhibition of L-glutamate and glycine-induced current response at 100 uM. The following applies: Oocyte. It is filed as cell-based.
Data set [10] addresses T1, Glutamate NMDA receptor; GRIN1/GRIN2B. In words: Inhibition of N-terminal domain truncated NR1/NR2B receptor expressed in xenopus oocytes assessed as effect on L-glutamate and glycine-induced current response upto 100 uM. It is filed as cell-based. The following applies: Oocyte.
The target is the same in data set [11]. In words: Inhibition of N-terminal domain truncated NR1/NR2B receptor expressed in xenopus oocytes assessed as effect on L-glutamate and glycine-induced current response. It is filed as cell-based, Oocyte.
For data set [12], the target named is T2, Glutamate NMDA receptor; GRIN1/GRIN2A. In words: Inhibition of NR1/NR2A receptor expressed in xenopus oocytes assessed as effect on L-glutamate and glycine-induced current response. It is filed as cell-based, Oocyte.

Glutamate receptor ionotropic, NMDA 2B, sequence (Q00960 whole entry): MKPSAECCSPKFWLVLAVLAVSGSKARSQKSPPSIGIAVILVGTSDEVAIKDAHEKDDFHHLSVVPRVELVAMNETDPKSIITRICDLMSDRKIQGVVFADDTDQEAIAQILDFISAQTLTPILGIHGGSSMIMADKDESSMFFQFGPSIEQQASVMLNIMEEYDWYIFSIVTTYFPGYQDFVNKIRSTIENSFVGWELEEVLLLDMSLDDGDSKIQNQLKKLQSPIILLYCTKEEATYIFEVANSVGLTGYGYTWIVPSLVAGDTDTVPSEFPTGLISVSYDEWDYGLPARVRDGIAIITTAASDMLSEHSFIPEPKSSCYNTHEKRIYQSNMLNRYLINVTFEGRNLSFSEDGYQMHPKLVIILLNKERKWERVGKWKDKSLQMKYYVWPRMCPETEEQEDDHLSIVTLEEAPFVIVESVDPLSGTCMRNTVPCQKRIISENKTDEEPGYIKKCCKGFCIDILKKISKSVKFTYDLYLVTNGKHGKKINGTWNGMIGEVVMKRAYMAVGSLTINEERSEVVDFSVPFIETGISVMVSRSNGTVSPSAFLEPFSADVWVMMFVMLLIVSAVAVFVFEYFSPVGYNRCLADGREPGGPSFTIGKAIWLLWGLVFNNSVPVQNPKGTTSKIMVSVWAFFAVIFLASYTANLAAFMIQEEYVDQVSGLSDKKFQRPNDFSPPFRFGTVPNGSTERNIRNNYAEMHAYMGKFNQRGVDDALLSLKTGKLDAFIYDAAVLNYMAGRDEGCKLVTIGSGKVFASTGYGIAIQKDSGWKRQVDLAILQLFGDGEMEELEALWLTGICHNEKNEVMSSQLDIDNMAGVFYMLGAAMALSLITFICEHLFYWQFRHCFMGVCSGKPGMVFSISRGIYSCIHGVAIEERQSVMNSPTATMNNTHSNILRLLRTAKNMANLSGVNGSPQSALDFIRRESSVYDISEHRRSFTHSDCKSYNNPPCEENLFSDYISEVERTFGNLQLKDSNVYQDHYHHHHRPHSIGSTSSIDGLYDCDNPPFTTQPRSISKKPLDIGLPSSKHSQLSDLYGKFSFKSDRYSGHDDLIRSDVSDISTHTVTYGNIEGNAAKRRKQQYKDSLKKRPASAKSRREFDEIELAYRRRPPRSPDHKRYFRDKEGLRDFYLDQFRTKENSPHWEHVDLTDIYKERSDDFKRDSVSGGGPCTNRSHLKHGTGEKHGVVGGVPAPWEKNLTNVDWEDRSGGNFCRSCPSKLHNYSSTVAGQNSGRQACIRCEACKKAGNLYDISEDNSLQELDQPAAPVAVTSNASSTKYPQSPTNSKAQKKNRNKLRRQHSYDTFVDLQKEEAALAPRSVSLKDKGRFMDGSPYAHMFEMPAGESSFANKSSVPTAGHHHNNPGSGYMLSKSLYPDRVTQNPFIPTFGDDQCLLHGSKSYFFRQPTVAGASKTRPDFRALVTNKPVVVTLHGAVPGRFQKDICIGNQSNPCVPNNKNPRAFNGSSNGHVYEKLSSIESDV
Glutamate receptor ionotropic, NMDA 2B (Rattus norvegicus), sequence (Q00960 27-1482 limits assumed): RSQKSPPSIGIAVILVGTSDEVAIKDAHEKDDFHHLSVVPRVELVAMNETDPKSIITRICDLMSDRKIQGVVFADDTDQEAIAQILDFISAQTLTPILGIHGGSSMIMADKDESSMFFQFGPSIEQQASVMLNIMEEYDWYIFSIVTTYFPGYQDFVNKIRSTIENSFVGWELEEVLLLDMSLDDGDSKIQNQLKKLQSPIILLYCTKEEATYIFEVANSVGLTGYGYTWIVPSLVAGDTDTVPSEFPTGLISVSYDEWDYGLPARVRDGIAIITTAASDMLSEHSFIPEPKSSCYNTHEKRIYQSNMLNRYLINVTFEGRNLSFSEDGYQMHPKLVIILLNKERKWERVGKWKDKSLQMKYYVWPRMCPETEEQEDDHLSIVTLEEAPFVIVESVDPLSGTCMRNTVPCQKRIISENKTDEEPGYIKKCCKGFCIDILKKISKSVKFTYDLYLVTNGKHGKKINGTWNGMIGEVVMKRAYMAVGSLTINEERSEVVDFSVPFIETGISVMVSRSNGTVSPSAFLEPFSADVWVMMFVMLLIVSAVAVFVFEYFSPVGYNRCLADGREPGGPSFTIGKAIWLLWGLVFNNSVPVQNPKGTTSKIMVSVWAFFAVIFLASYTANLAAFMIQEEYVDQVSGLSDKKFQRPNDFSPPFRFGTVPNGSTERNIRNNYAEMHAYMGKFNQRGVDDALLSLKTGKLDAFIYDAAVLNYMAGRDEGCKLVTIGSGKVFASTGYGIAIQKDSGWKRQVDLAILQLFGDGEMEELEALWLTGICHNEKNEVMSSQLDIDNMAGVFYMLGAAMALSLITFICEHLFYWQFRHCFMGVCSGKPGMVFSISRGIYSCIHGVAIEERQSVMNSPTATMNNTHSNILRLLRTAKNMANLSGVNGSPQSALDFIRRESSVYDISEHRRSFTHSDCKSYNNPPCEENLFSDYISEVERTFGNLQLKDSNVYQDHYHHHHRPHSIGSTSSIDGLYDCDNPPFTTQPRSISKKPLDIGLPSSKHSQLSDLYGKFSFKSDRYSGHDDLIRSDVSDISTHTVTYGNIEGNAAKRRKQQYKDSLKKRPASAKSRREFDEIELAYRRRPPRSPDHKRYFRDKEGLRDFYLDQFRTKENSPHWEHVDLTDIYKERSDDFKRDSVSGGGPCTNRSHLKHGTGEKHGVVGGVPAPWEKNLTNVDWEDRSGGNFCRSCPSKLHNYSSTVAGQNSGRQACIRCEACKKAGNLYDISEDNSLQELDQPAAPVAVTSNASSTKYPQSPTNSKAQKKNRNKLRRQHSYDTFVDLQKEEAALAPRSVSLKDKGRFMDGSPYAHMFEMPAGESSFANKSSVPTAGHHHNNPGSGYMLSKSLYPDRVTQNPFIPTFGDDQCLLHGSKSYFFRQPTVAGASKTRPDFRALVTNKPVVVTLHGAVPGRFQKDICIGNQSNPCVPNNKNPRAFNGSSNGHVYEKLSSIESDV

`CC(C(O)c1ccc(N)cc1)N1CCC(Cc2ccccc2)CC1` (racemic; erythro) [listing 1 of 2 here]: affinity in [1] was put at a Ki of 97 nM.

The molecule `CC(C(=O)c1ccc(N=C=S)cc1)N1CCC(Cc2ccccc2)CC1` (stereo not given) registered a Ki in data set [1] of 679 nM. Also, the inhibition in data set [2] was 8%. The Ratio in data set [3] was 62. For the same molecule, the half-life in [4] is 20 h; in [5], 0.054 h.

For the molecule `CC(C(O)c1ccc(N)cc1)N1CCC(Cc2ccccc2)CC1` (racemic; erythro) [listing 2 of 2 here], the Ratio in [3] worked out at 8.8.

In data set [1], `CC(C(=O)c1ccc(N)cc1)N1CCC(Cc2ccccc2)CC1` (stereo not given) displayed a Ki of 58 nM. Besides, the Ratio in data set [3] was 1.

Regarding `C=C(CN1CCC(Cc2ccccc2)CC1)C(=O)c1ccc(OC)cc1`, the Ki in [1] was determined as 527 nM. In [3], the Ratio turned out to be 48. Besides, in data set [6], the EC50 was > 100000 nM. Further, in [7], the Ratio IC50 amounted to 640. For the same molecule, the half-life was 5 h in data set [4] and 0.117 h in data set [5]. Besides, in data set [8], the IC50 was 70000 nM. Also, in data set [9], the inhibition is 11%. Besides, the result in data set [10] was inactive.

Regarding `CC(C(O)c1ccc(N)cc1)N1CCC(Cc2ccccc2)CC1` (racemic; threo) [listing 1 of 2 here], the Ratio in [3] came to 27.

In [1], `C=C(CN1CCC(Cc2ccccc2)CC1)C(=O)c1ccc([N+](=O)[O-])cc1` returned a Ki of 248 nM. Moreover, in data set [3], the Ratio came to 23. Besides, the figures for the half-life in data set [4] and in [5] were 5 h and 1.03 h, respectively.

Take `CC(=O)Nc1ccc(C(=O)C(C)N2CCC(Cc3ccccc3)CC2)cc1` (stereo not given): the affinity in data set [1], expressed as Ki, was 107 nM. Further, in [3], the Ratio stood at 10.

Take `CC(C(O)c1ccc(N)cc1)N1CCC(Cc2ccccc2)CC1` (racemic; threo) [listing 2 of 2 here]: the affinity in data set [1], expressed as Ki, was 300 nM.

In turn, `O=C(CN1CCC(Cc2ccc(N=C=S)cc2)CC1)c1ccc(O)cc1` yielded a Ki in data set [1] of 245 nM. The IC50 in data set [11] amounted to 570000 nM; in data set [8], 16000 nM; in [12] it was 16000 nM. In data set [3], the Ratio stood at 22. Also, the EC50 in [6] was > 100000 nM. Further, the Ratio IC50 in [7] was found to be 145. Besides, the half-life in data set [4] is > 24 h; in data set [5], 0.383 h.

For the molecule `O=C(CN1CCC(Cc2ccccc2)CC1)c1ccc(O)cc1`, the Ki in data set [1] is 141 nM. Moreover, the Ratio in [3] turned out to be 13.

In the case of `Oc1ccc(C(O)CN2CCC(Cc3ccccc3)CC2)cc1` (stereo not given), affinity in data set [1] was put at a Ki of 62 nM. Also, the Ratio in data set [3] was found to be 16.

On to `CC(C(=O)c1ccc(NC(=O)CCl)cc1)N1CCC(Cc2ccccc2)CC1` (stereo not given), for which the Ki in data set [1] was 493 nM. In addition, the concentration for half-maximal inhibition (IC50) in data set [11] is 230000 nM; in [8] it was 14000 nM. Also, the Ratio in [3] amounted to 45. Also, the EC50 in data set [6] is > 100000 nM. In data set [7], the Ratio IC50 was 130. Besides, the half-life is > 24 h in data set [4] and 1.9 h in data set [5]. Also, the inhibition in [9] came out at 25%.

Molecule `O=C(CN1CCC(Cc2ccc([N+](=O)[O-])cc2)CC1)c1ccc(O)cc1` registered a Ki in data set [1] of 200 nM. In addition, the Ratio in data set [3] is 18.

By Ki is commonly meant a measure of affinity in units of concentration, obtained from inhibition or displacement. As usually defined, the inhibition is the relative decrease from the control value, in per cent. In general, half-life refers to how long it takes for the measured level to halve. The term EC50 denotes the concentration at which the effect is half-maximal. Broadly, the IC50 is the concentration needed to halve the response being measured.
